Results as given in article PMC10634246 (ACS Omega, 2023).

Assays:
eNOS and ET-1 = conditions: cited from earlier work
HUVECs = conditions: Ang II-stimulated HUVECs; cited from earlier work
ET-1 = assay: Western blot, ET-1 expression in HUVEC; assay type: cell-based, human; conditions: peptide 100 μM, 4 h, then Ang II 5 μM, 24 h
Outline: (§1)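 HUVECs at 5 × 10^6 cells/well, pretreated with 100 μM test peptide 4 h, then Ang II 5 μM 24 h. Lysed in ice-cold buffer 30 min, spun 12,000 × g 10 min, protein by BCA. Denatured 95 °C 10 min, 20–40 μg on 10% SDS-PAGE, PVDF transfer. Blocked in 5% BSA 1 h RT, primary antibody 4 °C overnight, secondary 1 h RT. Triplicate, mean ± SD.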

HUVEC [1] = assay: NO level in HUVEC; assay type: cell-based, human; conditions: peptide 100 μM, 4 h, then Ang II 5 μM, 24 h; for NO level: assay kit, n = 3
Nrf2 = assay: Western blot, Nrf2 expression in HUVEC; assay type: cell-based, human; conditions: peptide 100 μM, 4 h, then Ang II 5 μM, 24 h; for expression of Nrf2 protein: gray scale analysis of bands
Outline: as §1

HO-1 = assay: Western blot, HO-1 expression in HUVEC; assay type: cell-based, human; conditions: peptide 100 μM, 4 h, then Ang II 5 μM, 24 h; gray scale analysis of bands
Outline: as §1

CAT = CAT activity in HUVEC; assay type: cell-based, human; conditions: peptide 100 μM, 4 h, then Ang II 5 μM, 24 h; assay kit; n = 3
HepG2 = conditions: cited from earlier work
GSH-Px = GSH-Px activity in HUVEC; assay type: cell-based, human; conditions: peptide 100 μM, 4 h, then Ang II 5 μM, 24 h; assay kit; n = 3
p-eNOS = assay: Western blot, p-eNOS in HUVEC; assay type: cell-based, human; conditions: peptide 100 μM, 4 h, then Ang II 5 μM, 24 h
Outline: as §1

NQO1 = assay: Western blot, NQO1 expression in HUVEC; assay type: cell-based, human; conditions: peptide 100 μM, 4 h, then Ang II 5 μM, 24 h; gray scale analysis of bands
Outline: as §1

eNOS = assay: Western blot, eNOS expression in HUVEC; assay type: cell-based, human; conditions: peptide 100 μM, 4 h, then Ang II 5 μM, 24 h
Outline: as §1

HUVEC [2] = assay: MDA content in HUVEC; assay type: cell-based, human; conditions: 24 h, n = 3
SOD = SOD activity in HUVEC; assay type: cell-based, human; conditions: peptide 100 μM, 4 h, then Ang II 5 μM, 24 h; assay kit; n = 3
HUVEC [3] = assay: HUVEC morphology and cell number, inverted microscope; assay type: cell-based, human; conditions: peptide 100 μM, 4 h, then Ang II 5 μM, 24 h; 200×
Outline: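 HUVECs were suspended in fresh medium at a final 4 × 10^5 cells/well in 6-well plates and given 100 μM test peptide for 4 h. Medium was discarded, then 5 μM Ang II was added for 24 h. Cells were observed and photographed under an inverted microscope.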

Substance	effect on eNOS and ET-1 levels (eNOS and ET-1)	ET-1 expression (ET-1)	NO level (HUVEC [1])	expression of Nrf2 protein (Nrf2)	HO-1 expression (HO-1)	CAT activity (CAT)	protection against hyperglycemia-induced HepG2 damage (HepG2)	GSH-Px activity (GSH-Px)	eNOS phosphorylation (p-eNOS) (p-eNOS)	NQO1 expression (NQO1)	eNOS expression (eNOS)	SOD activity (SOD)	number of cells (HUVEC [3])	HUVEC morphology (HUVEC [3])	further results
LSGYGP	improvement effects	–	–	–	–	–	–	–	–	–	–	–	–	–	protection against oxidative stress and endothelial injury (HUVECs): revealed protective effects
PSRILYG [PG-7]	–	markedly blocked the Ang II-induced changes	increased	reversed the inhibitory effect of Ang II	higher than that in the KA-8 group	significantly rebounded to the levels in the Con group	revealed the protective effects	significantly rebounded to the levels in the Con group	increased	increased	increased	significantly rebounded to the levels in the Con group	significantly reversed	–	NO level higher than in the Ang II group (HUVEC [1]; compared to Ang II group): more than 100%; Nrf2 content higher than in the Con group (Nrf2; compared to Con group): about 50%; p-eNOS level higher than in the Ang II group (p-eNOS; compared to Ang II group): more than 100%; eNOS level higher than in the Ang II group (eNOS; compared to Ang II group): more than 100%; level of intracellular MDA (HUVEC [2]; peptide 100 μM, 4 h, then Ang II 5 μM, assay kit): decreased to that of the Con group
IPIPATKT	improvement effects	–	–	–	–	–	–	–	–	–	–	–	–	–	–
IVTNWDDMEK	improvement effects	–	–	–	–	–	–	–	–	–	–	–	–	–	–
Angiotensin II [Ang II, reference compound]	–	increased	obvious inhibition	significantly inhibited	–	significantly reduced	–	significantly reduced	obvious inhibition	–	obvious inhibition	significantly reduced	significantly reduced compared with the Con group	polygonal or round with the blurred cell boundaries	increase of MDA content compared to the Con group (HUVEC [2]; Ang II 5 μM, compared to Con group): 200%
KLHDEEVA [KA-8]	–	markedly blocked the Ang II-induced changes	increased	reversed the inhibitory effect of Ang II	increased	significantly reversed the decline	revealed the protective effects	significantly reversed the decline	increased	increased	increased	significantly reversed the decline	did not improve the number and morphology of cells as significantly as PG-8	did not improve the number and morphology of cells as significantly as PG-8	–
